# From PubChem BioAssay
# Compounds with a hit are over-represented: about 4.1% of the library has one in this group of screens.
# NF-kB expr up = activators of NF-kB expression in neurons, primary screen, cell-based, HTS; human neuronal cells, NF-kB reporter expression; stronger effect = higher value; fold change at 12.5 µM; actives 1.6% (n = 190,000); AID 1239, 2008; in the data active means fold change above about 3.3
# APP 5'UTR act = activators of APP 5'UTR luciferase reporter, primary screen, SH-SY5Y cells | actives 1% (n = 190,000) | SH-SY5Y APP 5'UTR luciferase reporter, luminescence; zero percent = DMSO vehicle wells | activation, % at 2 µM;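 active means activation above a set limit, based on mean plus 3 SD of controls, cut at about 140% in these data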
# FLuc inh counter = firefly luciferase enzyme inhibitors, primary screen, artefact control for luciferase-based inhibitor screens, biochemical, luminescence, ATPLite; inhibition, % at 10 µM; 10 min; AID 1006, 2008; Luciferin 4-monooxygenase (Photinus pyralis), P08659; actives 1.5% (n = 200,000);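 active means inhibition above about 50% when tested at 10 µM, limit read from the data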
# Target sequence (P08659 whole entry, looked up): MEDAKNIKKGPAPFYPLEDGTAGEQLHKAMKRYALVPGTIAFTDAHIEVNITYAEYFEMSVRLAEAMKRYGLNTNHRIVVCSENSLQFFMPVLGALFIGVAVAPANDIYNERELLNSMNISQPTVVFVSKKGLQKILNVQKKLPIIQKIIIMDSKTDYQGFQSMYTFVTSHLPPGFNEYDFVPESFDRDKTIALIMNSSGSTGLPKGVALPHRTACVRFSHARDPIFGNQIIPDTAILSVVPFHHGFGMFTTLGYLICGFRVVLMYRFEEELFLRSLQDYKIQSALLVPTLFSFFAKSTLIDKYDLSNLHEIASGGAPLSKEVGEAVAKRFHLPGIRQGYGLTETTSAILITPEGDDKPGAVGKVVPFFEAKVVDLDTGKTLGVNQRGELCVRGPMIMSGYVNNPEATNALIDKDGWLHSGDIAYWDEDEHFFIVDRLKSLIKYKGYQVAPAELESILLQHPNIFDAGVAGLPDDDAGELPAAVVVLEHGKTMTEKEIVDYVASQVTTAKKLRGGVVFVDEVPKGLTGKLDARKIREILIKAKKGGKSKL
# FLuc stim CS = FLuc activators, initial screening, artefact control for FLuc-dependent activation tests, biochemical, ATPlite luminescence; Luciferin 4-monooxygenase (Photinus pyralis), P08659; ATPlite luciferase biochemical, 10 min; 0 = ATP-free wells, 1 = DMSO control; activation factor at 10 µM; 200,000 tested, under 10 active; AID 1027, 2008;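 active means luciferase activation factor, scaled between plate controls, of at least 2 with compound at 10 µM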
#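 assay system = Luciferase/luciferin detection reagent, cell-free biochemical luciferase assay | also added = ATP substrate | times = 10 min post-reagent at room temperature | measured by = luminescence from luciferase reaction | measure = luciferase activation, seen as luminescence increase over controls | benchmarks = low control with PBS replacing ATP, high control enzyme plus ATP without compound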
# STAT1 act = STAT1 signaling activators, primary screen, cell-based, HTS, luciferase reporter; NIH 3T3 STAT1-luciferase reporter, IFN-gamma, luminescence; 100% = IFN-gamma alone, no compound; activation (% of control), % at 5.5 µM; actives 2.6% (n = 200,000);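 active means activation above the screen-wide mean activation plus 3 SD, cut at about 130% in these data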;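 further: raw ratio to IFN-gamma control signal so 100% means no change and 0% no light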
# * marks the source's active call; other numbers are inactive results; . = no result shown.
SMILES,NF-kB expr up,APP 5'UTR act,FLuc inh counter,FLuc stim CS,STAT1 act
CN(C)c1ccc(-c2ccncc2)cc1,.,.,2,1,.
N=c1c(C(=O)NCc2ccccc2)cc2c(=O)n3ccccc3nc2n1Cc1ccco1,12*,16,-6,1.1,99
CC(C)(C)C(=O)/C=C(N)/C=C/c1ccccc1,2.2,35,2,1,118
Cc1nc(NC(=O)c2cc3c(s2)CCCCC3)sc1C(=O)N(C)C,2.4,27,-8,1.1,132*
CCCSC(=O)N(CC)CC(=O)Nc1c(CC)cccc1CC,0.9,-6,-4,1,100
Nc1[nH]c(N=NC(=O)c2ccc(F)cc2)c2ccccc12,1.3,59,55*,0.4,107
O=C(Cc1ccccc1)Nc1nonc1NC(=O)c1ccccc1,3.7*,16,-6,1.1,92
CNS(=O)(=O)c1ccc(NC(=O)c2ccccn2)cc1,1.7,51,25,0.7,127
c1ccc2c(c1)OCCOCCOc1ccccc1OCCOCCO2,0.62,-11,-2,1,96
S=c1[nH]nc(C2CC2)n1Cc1ccco1,1.4,-3,-6,1.1,99
O=C(/C=C/c1ccc(Br)cc1)NC1CCCCCC1,1.7,-5,6,0.9,111
CC(NC(=O)c1ccco1)C(=O)OCC(=O)c1ccc(Cl)s1 (stereo not drawn),1.1,7,-4,1,97
O=c1c2ccccc2nnn1CSc1ccc2c(c1)OCCO2,4.2*,113,9,0.9,146*
CC(=O)c1ccc2c3c(cccc13)C(=O)N(CCc1ccccc1)C2=O,1.7,97,-2,1,132*
Cc1ccc2nc(SCC(=O)N3CCN(C(=O)c4ccco4)CC3)[nH]c2c1,1.1,-7,2,1,120
CCOC(=O)CN1CCS(=O)(=O)CC1,1.2,16,-7,1.1,101
Cc1ccc2nc(C)/c(=N\O)c(C)nc2c1,1.4,195*,-3,1,137*
O=C(NNC(=S)Nc1ccc(Cl)cc1Cl)C1CC1,1.7,9,-7,1.1,112
CCOC(=O)C1=C(NC(=O)c2ccc(Br)o2)Nc2ccccc2N=C1,1,-7,-1,1,104
CN1CCN(Cc2cc(COCc3ccccc3)c3cccnc3c2O)CC1,5.3*,-72,-1,1,107
Cc1cccc(C)c1NS(=O)(=O)c1ccc2c(c1)C(=O)c1ccccc1C2=O,1.3,.,-3,1,110
CCN(CC)C(=O)Oc1ccc2c(=O)c(-c3ccc(OC)cc3)coc2c1,1.8,74,1,1,144*
O=C(NO)c1ccccc1O,1.2,12,-6,1.1,98
COc1ccc(C2=NN(c3ccccc3)C(c3cn(CCC(=O)O)nc3-c3ccccc3)C2)cc1 (stereo not drawn),1.3,4,7,0.9,115
O=C(CCSc1ccc(Cl)c(Cl)c1)NC12CC3CC(CC(C3)C1)C2,1.3,8,-3,1,102
SMILES,NF-kB expr up,APP 5'UTR act,FLuc inh counter,FLuc stim CS,STAT1 act
O=[N+]([O-])c1cccnc1NCCNc1ncc(C(F)(F)F)cc1Cl,3.2,86,-3,1,137*
CCOC(=O)c1c(C)[nH]c2cc(Br)c(O)cc12,3.4*,-44,2,1,103
O=C(CCCOc1ccc(Cl)cc1Cl)N1CCN(c2ccccn2)CC1,0.91,-8,-6,1.1,102
Cc1cc(C(=O)CSc2nc3ccccc3[nH]2)c(C)n1CC1CCCO1 (stereo not drawn),0.43,189*,48,0.5,74
C/C(=N/NC(=O)c1ccoc1C)C12CC3CC(CC(C3)C1)C2,2,158*,0,1,122
CC(=O)N(/N=C1\Sc2ccccc2C1=O)c1ccccc1C,5*,131,4,1,124
Clc1ccc(Nc2nc(-c3cccnc3)cs2)cc1,1.9,47,8,0.9,116
Cc1ccc(-n2nc3c(c2NC(=O)c2c(-c4ccccc4Cl)noc2C)CSC3)cc1,1,-12,-2,1,92
COc1cc(/C=N/Nc2snc(SC)c2C#N)cc(OC)c1OC,1.7,-8,-1,1,92
CC(C)NC(=S)N/N=C/c1ccc2c(c1)OCCO2,1.8,24,76*,0.2,104
COc1ccc(Nc2nc(N)nc(CSC(=S)N3CCCCC3)n2)cc1,1.5,13,3,1,129*
CCOc1ccc(CNC(=O)c2ccc(Sc3ccc(C)cc3)c(NC(C)=O)c2)cc1,0.85,-3,-7,1.1,101
COc1cccc(C(=O)/C=C/Nc2cc(C)ccc2O)c1,25*,2,62*,0.4,134*
CCN1CCc2c(sc(NC(=O)Nc3ccc(Cl)c(Cl)c3)c2C(N)=O)C1,0.49,20,-5,1.1,100
COc1ccc(-c2noc(CSc3ccccc3)n2)cc1OC,2.3,54,0,1,130*
COc1cc(C2NC(=O)NC(c3ccccc3)=C2C(C)=O)c(Cl)cc1OCC(=O)O (stereo not drawn),1.4,199*,0,1,97
CCOC(=O)c1c(C)[nH]c(C)c1C(=O)COc1ncnc2cc([N+](=O)[O-])ccc12,0.44,1,-8,1.1,91
Cc1cc(C(=O)NNC(=S)NCC(C)C)cs1,1.2,15,-9,1.1,94
COc1cccc(-c2nnc(NC(=O)c3cccs3)s2)c1,1.8,41,33,0.7,138*
CC(C)(C)NC(=O)COC(=O)c1ccccc1OCC(=O)Nc1ccc(Br)cc1,1.1,11,64*,0.4,105
COc1ccc(-c2nnc(SCC(=O)/C(C#N)=C(\C)N)o2)cc1,5.1*,194*,10,0.9,136*
OCCCn1c(-c2ccccc2)csc1=Nc1ccccc1,1.1,7,-4,1,96
Cn1c(N)c(C(=O)CSc2ccc3c(c2)OCCO3)c(=O)n(C)c1=O,0.71,-1,6,0.9,98
CCOCCCNC(=O)C(c1ccc(OC)cc1)N(Cc1ccc2c(c1)OCO2)C(=O)c1ccccc1O (stereo not drawn),0.85,23,-6,1.1,99
Cc1cccc(Nc2nc(-c3ccncc3)cs2)c1,0.67,51,0,1,130*
